Screens from PubChem BioAssay.
FN deposit inh: inhibitors of fibronectin matrix deposition, primary screen, AH1F cells, Alexa488-fibronectin fluorescence, plate reader; 0.086% of 350,000 active; inhibition, % at 12.6 µM; AID 743247, 2014; AH1F fibroblasts, overnight;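 active = mean inhibition across replicates of 30% or more, regardless of how many single replicates reach that level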
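Assay system: AH1F fibroblasts assembling fluorescent fibronectin matrix; Amount: 10000 AH1F cells per well; Buffer or medium: DMEM, 2% serum; Probe or stimulus: Alexa488-fibronectin, 24 nM final in well; Doses: single compound dose, delivered by pin transfer; Incubation: 1 h adhesion, overnight exposure; Measured by: fluorescence 485/525 nm; Read-out: fibronectin deposition inhibition.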
FGF22 binding: binders of human FGF22 protein, primary screen, FGF22 synaptogenesis inhibitor project, biophysical, thermal shift, single point | Fibroblast growth factor 22 (Homo sapiens), Q9HCT0 | recombinant FGF22 thermal shift, SYPRO orange fluorescence; percent of sucrose octasulfate shift, DMSO zero | activity (Tm shift, normalised), % at 9.99 µM | 1.5% of 340,000 active;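 active = mean Tm shift, scaled 0 neutral to 100 positive control, at about 1.3% or above, every replicate too, limit read from the data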
SIRT5 inh: SIRT5 desuccinylase inhibitors, primary screen, biochemical, fluorescence imaging, single point, set 5; AID 652115, 2013; Purified SirT5, succinyl-peptide AMC, trypsin-coupled fluorescence; 1.1% of 330,000 active; inhibition, % at 15 µM; in the data active = inhibition above about 15%
ERAP1 inh: human ERAP1 aminopeptidase inhibitors, primary screen, biochemical, single point, plate reader; 0.15% of 340,000 active; Endoplasmic reticulum aminopeptidase 1 (Homo sapiens), Q9NZ08; inhibition, % at 10.7 µM; recombinant ERAP1, Leu-AMC fluorescence, 60 min;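 active = mean replicate inhibition of at least 30%, or all replicates individually reaching that 30% level; inactive = mean below 30% and not every replicate reaching it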
PGC1a acetyl inh: inhibitors of PGC1a acetylation signal, primary screen, cell-based, U2OS, AlphaScreen, inhibitor mode | inhibition, % at 15.6 µM | AID 651687, 2012 | 0.17% of 350,000 active | AlphaScreen anti-acetyl-lysine; with virally co-expressed GCN5 acetyltransferase;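 active = every replicate shows inhibition of at least 40%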
Hits are given with their value; - = inactive; . = not tested or not shown. In the library only some 2.2% were active in any assay of this set; here they are far more common.

SMILES	FN deposit inh	FGF22 binding	SIRT5 inh	ERAP1 inh	PGC1a acetyl inh
C[C@H](CO)N1C[C@H](C)[C@H](CN(C)CC2CC2)Oc2ncc(C#CC3(O)CCCC3)cc2C1=O	-	.	18	-	.
NC(=S)Nc1ncc(C(F)(F)F)cc1Cl	-	43.4	-	-	-
COc1ccc(S(=O)(=O)Nc2cccc3c2O[C@H](CN(C)S(=O)(=O)c2ccc(OC)cc2)[C@H](C)CN([C@H](C)CO)C3=O)cc1	.	-	-	-	.
COc1ccc(S(=O)(=O)N2CCC(C(=O)NCc3ccccc3)CC2)cc1OC	-	43	-	-	-
Cc1ccc(S(=O)(=O)Nc2ccc3c(c2)C(=O)N([C@H](C)CO)C[C@H](C)[C@H](CN(C)C(=O)Cc2ccccc2)OCCCC[C@H](C)O3)cc1	-	.	16	-	-
CCOC(=O)C(=Cc1ccc(N(C)C)cc1)C(=O)c1ccccc1	-	-	-	-	.
COc1cc(OC)cc(C(=O)N2CCN(Cc3cccc(F)c3)CC2)c1	-	.	.	.	.
COc1ccc(S(=O)(=O)Nc2ccc3c(c2)CC(=O)N([C@H](C)CO)C[C@H](C)[C@H](CN(C)C(=O)Nc2cccc4ccccc24)O3)cc1	-	-	-	-	-
COC(=O)C1=C(C)N(CC(C)C)C(=S)NC1c1cccc(OC)c1 (stereo not given)	-	-	29	-	.
N=c1c(C(=O)NCCN2CCOCC2)cc2c(=O)n3ccccc3nc2n1CCc1ccccc1	-	-	-	50.9	-
Cc1ccc(S(=O)(=O)Nc2ccc3c(c2)C(=O)N([C@@H](C)CO)C[C@H](C)[C@@H](CN(C)S(=O)(=O)c2ccccc2)OCCCC[C@@H](C)O3)cc1	-	.	19	-	-
CC(C)CC#Cc1ccc2c(c1)O[C@@H](CN(C)C(=O)C1CCCCC1)[C@H](C)CN([C@@H](C)CO)S2(=O)=O	-	-	17	-	-
COc1ccc(C(=O)N(C)Cc2ccccc2)cc1Br	-	-	18	-	.
COCC(=O)N1[C@@H](C#N)[C@H](c2ccccc2-c2cccc(F)c2)[C@@H]1CO	-	-	-	-	-
O=S(=O)(c1ccccc1)N1CCCCN2[C@H](C1)[C@H](c1ccc(C#CC3CCCC3)cc1)[C@@H]2CO	-	-	19	-	-
COc1cc(NC(=S)N2CCN(C(=O)C3CCCO3)CC2)c(OC)cc1Cl (stereo not given)	-	44	-	-	.
Cc1noc(C)c1NC(=O)N(C)C[C@@H]1OCCCC[C@H](C)Oc2ccc(NS(=O)(=O)c3ccc(Cl)cc3)cc2C(=O)N([C@H](C)CO)C[C@@H]1C	-	.	-	-	-
Cc1cccc(C)c1OCC(C)N (stereo not given)	-	-	-	-	-
COc1ccc(S(=O)(=O)N(C)C[C@H]2Oc3ccc(NC(=O)NC4CCCCC4)cc3C(=O)N([C@@H](C)CO)C[C@H]2C)cc1	-	-	-	-	-
C[C@@H](O)C#Cc1cnc2c(c1)C(=O)N([C@@H](C)CO)C[C@H](C)[C@H](CN(C)C(=O)c1ccccc1)O2	-	-	-	-	-
C[C@]12CC[C@H](OC(=O)CCC(=O)O)CC1=CCC1C2CC[C@@]2(C)C1CC[C@@H]2N (stereo not given in full)	-	43	.	-	-
Cc1noc(C)c1S(=O)(=O)Nc1cccc2c1O[C@H](CN(C)C(=O)NC1CCCCC1)[C@H](C)CN([C@H](C)CO)C2=O	-	-	-	-	-
COc1cccc(-c2cn(CC[C@@H]3CC[C@H](NC(=O)CC4CC4)[C@@H](CO)O3)nn2)c1	-	-	30	-	-
Nc1ccccc1Oc1ncc(C(F)(F)F)cc1Cl	.	-	-	-	46
CC(C)C(C)NC(=O)COc1ccc([N+](=O)[O-])cc1Cl (stereo not given)	-	-	-	-	.
Cc1nc(SCc2ccc(O)c([N+](=O)[O-])c2)n[nH]1	-	-	-	-	.
Cc1ccc(C(=O)N(C)CC(=O)Nc2ccc(Cl)c(C(F)(F)F)c2)cc1S(=O)(=O)N1CCCCC1	-	-	19	-	-
